One may read the MIC as the smallest concentration in the dilution series that meets the test's criterion for growth inhibition.

The source of these data is ChEMBL document CHEMBL5150048, “Synthesis and Evaluation of Polymyxins Bearing Reductively Labile Disulfide-Linked Lipids” (J Med Chem, 2022).

In data set [1] the test system is Acinetobacter baumannii. The data set is described as follows: Antibacterial activity against Acinetobacter baumannii ATCC 19606 assessed as inhibition of bacterial growth by CLSI based broth microdilution method. The data set is classed as functional. Summed up:
(§1)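 Broth microdilution per CLSI. Colonies from overnight blood agar at 37 °C were grown in TSB to OD600 0.5. Compounds (6.4 mg/mL DMSO stock) were diluted serially in CAMHB (12.5 μg/mL Mg2+, 20 μg/mL Ca2+) in polypropylene plates and inoculated to a final 10^6 CFU/mL, then incubated at 37 °C under gas-permeable membrane. MIC is the lowest concentration without visible growth, from at least duplicate experiments.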
A general note: In broth dilution the organism is exposed to a series of concentrations in liquid medium.

The nature of data set [2]: Stability of the compound in PBS assessed as drug degradation at 1 mg/ml incubated for 24 hrs in presence of 5 mM glutathione by RP-HPLC analysis. Format: physicochemical. The settings on record: buffer. The method, boiled down: (§2)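 Compound (1 mg/mL stock) was mixed 1:9 by volume with PBS glutathione stock: 5.5 μM for the low-glutathione line (7), 5.5 mM for the high-glutathione line (8). Vials were N2-flushed and held in the HPLC autosampler at RT. Samples at 0, 1, 2, 3, 4, 8, 10 and 24 h were analysed by RP-HPLC, UV 214 nm, and quantified against an external calibration curve in PBS run in duplicate.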

Data set [3] is described as follows: Stability of the compound in PBS assessed as compound remaining at 1 mg/ml incubated for 24 hrs in presence of 5 uM glutathione by RP-HPLC analysis. Format: physicochemical. The settings on record: PBS with 5 uM glutathione, read-out: Stability. Summed up: as §2
For data set [4], the system named is Erythrocyte. Put plainly: Hemolytic activity in sheep erythrocytes at 128 ug/ml incubated for 1 hr by absorbance based analysis. The data set is classed as toxicity, cell-based, Ovis aries. As to conditions: dose 128 µg/ml. Summed up:
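Defibrinated sheep red cells were washed four times in PBS with 0.002% Tween20 and adjusted to A415 2.5–3.0. They were mixed 1:1 by volume with compound serial dilutions (128–4 μg/mL, before mixing) and shaken 1 h at 37 °C. After centrifugation, supernatant was diluted in PBS and read at 415 nm. Values were background-corrected and given as % of 0.1% Triton X-100 lysis, from triplicates.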

Data set [5] is described as follows: Cytotoxicity against human differentiated conditionally immortalized RPTEC cells assessed as reduction in cell viability incubated for 24 hrs by PrestoBlue reagent based assay. The data set is classed as toxicity. As to conditions: read-out: TC50. The method, boiled down:
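ciPTEC (OAT-1) cells were seeded at 2.0 × 10^5 cells/mL in DMEM/F-12 with 10% FCS, insulin, transferrin, selenium, hydrocortisone, EGF and tri-iodothyronine. They were differentiated 24 h at 33 °C then 6 days at 37 °C, 5% CO2. Compounds serially diluted in serum-free medium were applied for 24 h at 37 °C, then 10% PrestoBlue in HBSS was added. Fluorescence (ex 530/em 590 nm) was background-corrected and normalized to untreated cells. TC50 came from nonlinear regression with bottom fixed at 0.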

Data set [6] relates to Escherichia coli. Put plainly: Antibacterial activity against Escherichia coli ATCC 25922 assessed as inhibition of bacterial growth by CLSI based broth microdilution method. The data set is classed as functional. Summed up:
as §1

Data set [7] deals with Klebsiella pneumoniae. Put plainly: Antibacterial activity against Klebsiella pneumoniae ATCC 13883 assessed as inhibition of bacterial growth by CLSI based broth microdilution method. The data set is classed as functional. Summed up: as §1
In data set [8] the test system is Pseudomonas aeruginosa. The data set is described as follows: Antibacterial activity against Pseudomonas aeruginosa ATCC 27853 assessed as inhibition of bacterial growth by CLSI based broth microdilution method. The data set is classed as functional. The method, boiled down:
as §1

Data set [9] can be described thus: Toxicity index, ratio of test compound TC50 to polymyxin B TC50 for cytotoxicity against human differentiated conditionally immortalized RPTEC cells incubated for 24 hrs by PrestoBlue reagent based assay. Format: cell-based.

Starred links: 1 amine or outer side, 2 acyl side, 3 side chain; linkers in the order of their positions; H or OH if unused. Positions of bridges follow the written chain, without caps; N, C: chain ends. Non-standard residues stand in square brackets, D forms with d. Residues, ends and D or L forms follow the SMILES beside them. *: point of attachment. X2 = CC(C)CCCCC[C@@H](N[*:1])C(=O)[*:2]; S(2-cyclohexylethyl) = C1CCC(CCS*)CC1; S(3-Cl-benzyl) = Clc1cccc(CS*)c1; X3 = c1ccc(Oc2ccc(CS*)cc2)cc1; X5 = c1ccc(-c2ccc(CS*)cc2)cc1; S(3-Methylbutyl) = CC(C)CCS*; X6 = c1ccc(-c2ccc(S*)cc2)cc1; Dab = NCC[C@H](N)C(=O)O; X1 = CC(C)CCCCS*; X4 = CCCCCCS* Where only a bound is given, the exact number is not on record here.

In the case of `CC(C)CCSSC[C@H](N)C(=O)N[C@H](C(=O)N[C@@H](CCN)C(=O)N[C@H]1CCNC(=O)[C@H]([C@@H](C)O)NC(=O)[C@H](CCN)NC(=O)[C@H](CCN)NC(=O)[C@H](CC(C)C)NC(=O)[C@@H](Cc2ccccc2)NC(=O)[C@H](CCN)NC1=O)[C@@H](C)O` (H-C(S(3-Methylbutyl))T[Dab][Dab][Dab][dF]L[Dab][Dab]T; lactam 4-C), the MIC in data set [1] is over 32 µg/mL. On the same count and under the same terms, then `CCCCCCSSC[C@H](N)C(=O)N[C@H](C(=O)N[C@@H](CCN)C(=O)N[C@H]1CCNC(=O)[C@H]([C@@H](C)O)NC(=O)[C@H](CCN)NC(=O)[C@H](CCN)NC(=O)[C@H](CC(C)C)NC(=O)[C@@H](Cc2ccccc2)NC(=O)[C@H](CCN)NC1=O)[C@@H](C)O` (H-C(X4)T[Dab][Dab][Dab][dF]L[Dab][Dab]T; lactam 4-C), with over 32 µg/mL. In the case of `CC(C)C[C@@H]1NC(=O)[C@@H](Cc2ccccc2)NC(=O)[C@H](CCN)NC(=O)[C@@H](NC(=O)[C@H](CCN)NC(=O)[C@@H](NC(=O)[C@H](CSSCCC2CCCCC2)NC(=O)CN)[C@@H](C)O)CCNC(=O)[C@H]([C@@H](C)O)NC(=O)[C@H](CCN)NC(=O)[C@H](CCN)NC1=O` (H-GC(S(2-cyclohexylethyl))T[Dab][Dab][Dab][dF]L[Dab][Dab]T; lactam 5-C), the Stability result in [2] is “Unstable”. For the same molecule, the remaining at 24 h, 1 mg/ml in data set [3] came to 70%. For the same molecule, in data set [4], the Activity result was “Non-Toxic”. For the molecule `CC(C)C[C@@H]1NC(=O)[C@@H](Cc2ccccc2)NC(=O)[C@H](CCN)NC(=O)[C@@H](NC(=O)[C@H](CCN)NC(=O)[C@@H](NC(=O)[C@H](CSSc2ccc(-c3ccccc3)cc2)NC(=O)CN)[C@@H](C)O)CCNC(=O)[C@H]([C@@H](C)O)NC(=O)[C@H](CCN)NC(=O)[C@H](CCN)NC1=O` (H-GC(X6)T[Dab][Dab][Dab][dF]L[Dab][Dab]T; lactam 5-C), in [4], the Activity result is “Non-Toxic”. `CC(C)C[C@@H]1NC(=O)[C@@H](Cc2ccccc2)NC(=O)[C@H](CCN)NC(=O)[C@@H](NC(=O)[C@H](CCN)NC(=O)[C@@H](NC(=O)[C@@H](CSSCCC2CCCCC2)NC(=O)CN)[C@@H](C)O)CCNC(=O)[C@H]([C@@H](C)O)NC(=O)[C@H](CCN)NC(=O)[C@H](CCN)NC1=O` (H-G[dC](S(2-cyclohexylethyl))T[Dab][Dab][Dab][dF]L[Dab][Dab]T; lactam 5-C): in data set [4], the Activity entry was “Non-Toxic”. Turning to `CC(C)CCCCC[C@@H](N)C(=O)N[C@H](C(=O)N[C@@H](CCN)C(=O)N[C@H]1CCNC(=O)[C@H]([C@@H](C)O)NC(=O)[C@H](CCN)NC(=O)[C@H](CCN)NC(=O)[C@H](CC(C)C)NC(=O)[C@@H](Cc2ccccc2)NC(=O)[C@H](CCN)NC1=O)[C@@H](C)O` (H-[X2]T[Dab][Dab][Dab][dF]L[Dab][Dab]T; lactam 4-C), the Activity entry in data set [4] is recorded as “Non-Toxic”. In [5], the CC50 at 24 h worked out at 82 µM. In the case of `CC(C)C[C@@H]1NC(=O)[C@@H](Cc2ccccc2)NC(=O)[C@H](CCN)NC(=O)[C@@H](NC(=O)[C@H](CCN)NC(=O)[C@@H](NC(=O)[C@H](N)CSSCCC2CCCCC2)[C@@H](C)O)CCNC(=O)[C@H]([C@@H](C)O)NC(=O)[C@H](CCN)NC(=O)[C@H](CCN)NC1=O` (H-[dC](S(2-cyclohexylethyl))T[Dab][Dab][Dab][dF]L[Dab][Dab]T; lactam 4-C), the Activity result in data set [4] is given as “Non-Toxic”. Turning to `CC(C)C[C@@H]1NC(=O)[C@@H](Cc2ccccc2)NC(=O)[C@H](CCN)NC(=O)[C@@H](NC(=O)[C@H](CCN)NC(=O)[C@@H](NC(=O)[C@H](N)CSSCc2cccc(Cl)c2)[C@@H](C)O)CCNC(=O)[C@H]([C@@H](C)O)NC(=O)[C@H](CCN)NC(=O)[C@H](CCN)NC1=O` (H-[dC](S(3-Cl-benzyl))T[Dab][Dab][Dab][dF]L[Dab][Dab]T; lactam 4-C), in data set [4], the Activity entry is on record as “Non-Toxic”. With `CC(C)CCSSC[C@@H](N)C(=O)N[C@H](C(=O)N[C@@H](CCN)C(=O)N[C@H]1CCNC(=O)[C@H]([C@@H](C)O)NC(=O)[C@H](CCN)NC(=O)[C@H](CCN)NC(=O)[C@H](CC(C)C)NC(=O)[C@@H](Cc2ccccc2)NC(=O)[C@H](CCN)NC1=O)[C@@H](C)O` (H-[dC](S(3-Methylbutyl))T[Dab][Dab][Dab][dF]L[Dab][Dab]T; lactam 4-C), the Stability entry in [2] is reported as “Unstable”. The remaining at 24 h, 1 mg/ml in data set [3] is 70%. In data set [4], the Activity result is “Non-Toxic”. Besides, the CC50 at 24 h in [5] worked out at 192 µM.

Consider `CC(C)CCCCSSC[C@@H](N)C(=O)N[C@H](C(=O)N[C@@H](CCN)C(=O)N[C@H]1CCNC(=O)[C@H]([C@@H](C)O)NC(=O)[C@H](CCN)NC(=O)[C@H](CCN)NC(=O)[C@H](CC(C)C)NC(=O)[C@@H](Cc2ccccc2)NC(=O)[C@H](CCN)NC1=O)[C@@H](C)O` (H-[dC](X1)T[Dab][Dab][Dab][dF]L[Dab][Dab]T; lactam 4-C), for which, in data set [4], the Activity result was “Non-Toxic”. On the same count and under the same terms, then `CC(C)C[C@@H]1NC(=O)[C@@H](Cc2ccccc2)NC(=O)[C@H](CCN)NC(=O)[C@@H](NC(=O)[C@H](CCN)NC(=O)[C@@H](NC(=O)[C@H](N)CSSCc2ccc(Oc3ccccc3)cc2)[C@@H](C)O)CCNC(=O)[C@H]([C@@H](C)O)NC(=O)[C@H](CCN)NC(=O)[C@H](CCN)NC1=O` (H-[dC](X3)T[Dab][Dab][Dab][dF]L[Dab][Dab]T; lactam 4-C), with “Non-Toxic”; and `CCCCCCSSC[C@@H](N)C(=O)N[C@H](C(=O)N[C@@H](CCN)C(=O)N[C@H]1CCNC(=O)[C@H]([C@@H](C)O)NC(=O)[C@H](CCN)NC(=O)[C@H](CCN)NC(=O)[C@H](CC(C)C)NC(=O)[C@@H](Cc2ccccc2)NC(=O)[C@H](CCN)NC1=O)[C@@H](C)O` (H-[dC](X4)T[Dab][Dab][Dab][dF]L[Dab][Dab]T; lactam 4-C), with “Non-Toxic”. Still for that read-out and setting: to `CC(C)C[C@@H]1NC(=O)[C@@H](Cc2ccccc2)NC(=O)[C@H](CCN)NC(=O)[C@@H](NC(=O)[C@H](CCN)NC(=O)[C@@H](NC(=O)[C@H](N)CSSCc2ccc(-c3ccccc3)cc2)[C@@H](C)O)CCNC(=O)[C@H]([C@@H](C)O)NC(=O)[C@H](CCN)NC(=O)[C@H](CCN)NC1=O` (H-[dC](X5)T[Dab][Dab][Dab][dF]L[Dab][Dab]T; lactam 4-C) belongs “Non-Toxic”. In the case of `CC(C)C[C@@H]1NC(=O)[C@@H](Cc2ccccc2)NC(=O)[C@H](CCN)NC(=O)[C@@H](NC(=O)[C@H](CCN)NC(=O)[C@@H](N)[C@@H](C)O)CCNC(=O)[C@H]([C@@H](C)O)NC(=O)[C@H](CCN)NC(=O)[C@H](CCN)NC1=O` [POLYMYXIN B NONAPEPTIDE] (H-T[Dab][Dab][Dab][dF]L[Dab][Dab]T; lactam 3-C), the MIC in data set [6], in data set [7], in data set [1] and in data set [8] was over 32 µg/mL throughout. Also, the selectivity ratio at 24 h in [9] was over 10. POLYMYXIN B [listing 1 of 2 here]: the Activity entry in data set [4] is recorded as “Non-Toxic”. On to POLYMYXIN B [listing 2 of 2 here], for which the MIC in data set [6] amounted to 1 µg/mL; in data set [7], 0.25 µg/mL; in data set [1] it was 0.25 µg/mL; in data set [8], 1 µg/mL.
